Measurements reported in ChEMBL document CHEMBL3085690, “Naturally occurring antimicrobial peptide OH-CATH30 selectively regulates the innate immune response to protect against sepsis” (J Med Chem, 2013).
Active and inactive are the calls of the source. The rule behind the calls is not given here.

Molecular target: Transcription factor p65 (Mus musculus) (UniProt Q04207)
Experiment: Activation of NFkappaB p65 in mouse BMDM assessed as phosphorylation at 10 ug/ml after 15 to 30 mins by Western blotting
Outline: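 BMDMs came from mouse bone marrow cultured in RPMI 1640 with 10% FCS and 20% L929-conditioned medium. After treatment, lysates were run on 10% SDS−PAGE, transferred to PVDF, blocked with 5% BSA, and probed for phospho-p65. Detection used an HRP anti-rabbit IgG secondary and chemiluminescence.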

Chain of Transcription factor p65 (Mus musculus) (Q04207 whole entry): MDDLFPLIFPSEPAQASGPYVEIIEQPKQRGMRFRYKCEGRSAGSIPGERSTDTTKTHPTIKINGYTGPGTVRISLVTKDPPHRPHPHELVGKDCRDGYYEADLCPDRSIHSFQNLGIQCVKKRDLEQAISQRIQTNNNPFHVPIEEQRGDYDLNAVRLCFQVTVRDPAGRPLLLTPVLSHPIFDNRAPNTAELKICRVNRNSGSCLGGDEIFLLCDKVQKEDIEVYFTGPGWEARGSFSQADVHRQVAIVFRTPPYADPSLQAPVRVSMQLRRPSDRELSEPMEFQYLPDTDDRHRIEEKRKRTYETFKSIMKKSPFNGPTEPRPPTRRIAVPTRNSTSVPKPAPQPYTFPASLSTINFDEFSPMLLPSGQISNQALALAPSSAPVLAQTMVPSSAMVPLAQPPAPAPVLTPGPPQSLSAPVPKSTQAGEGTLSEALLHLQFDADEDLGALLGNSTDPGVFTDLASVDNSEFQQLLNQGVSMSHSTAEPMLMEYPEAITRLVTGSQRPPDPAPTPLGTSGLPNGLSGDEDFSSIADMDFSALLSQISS

## CC[C@H](C)[C@H](NC(=O)[C@H](CCCCN)NC(=O)[C@H](CCC(=O)O)NC(=O)[C@H](CCCCN)NC(=O)[C@H](CO)NC(=O)[C@H](CCCCN)NC(=O)[C@H](CCCNC(=N)N)NC(=O)[C@H](Cc1ccccc1)NC(=O)[C@H](Cc1ccccc1)NC(=O)[C@H](CC(=O)O)NC(=O)CNC(=O)[C@H](CC(C)C)NC(=O)[C@@H](N)CC(C)C)C(=O)NCC(=O)N[C@@H](CCCCN)C(=O)N[C@@H](CCC(=O)O)C(=O)N[C@@H](Cc1ccccc1)C(=O)N[C@@H](CCCCN)C(=O)N[C@@H](CCCNC(=N)N)C(=O)N[C@H](C(=O)N[C@H](C(=O)N[C@@H](CCC(N)=O)C(=O)N[C@@H](CCCNC(=N)N)C(=O)N[C@H](C(=O)N[C@@H](CCCCN)C(=O)N[C@@H](CC(=O)O)C(=O)N[C@@H](Cc1ccccc1)C(=O)N[C@@H](CC(C)C)C(=O)N[C@@H](CCCNC(=N)N)C(=O)N[C@@H](CC(N)=O)C(=O)N[C@@H](CC(C)C)C(=O)N[C@H](C(=O)N1CCC[C@H]1C(=O)N[C@@H](CCCNC(=N)N)C(=O)N[C@H](C(=O)N[C@@H](CCC(=O)O)C(=O)N[C@@H](CO)C(=O)O)[C@@H](C)O)C(C)C)[C@@H](C)CC)C(C)C)[C@@H](C)CC
  Activity: Active
